# Screening results deposited in PubChem by Broad Institute.
# EWS-Fli block – EWS/Fli-driven NR0B1 reporter inhibitors, primary screen, A673 cells, NR0B1 luciferase, luminescence, MLPCN library. viability-normalised. inhibition, % at 12.6 µM. 350,000 compounds, 0.67% hits. AID 651661, 2012;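 active = mean inhibition of at least 50% after viability correction, with every replicate also passing that limit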;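 note: firefly luciferase signal divided by Alamar Blue viability fluorescence both relative to DMSO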
# F508del corr – F508del CFTR correction, initial screen, CFBE line, single point; AID 720511, 2013; activity (quench increase), % at 7.58 µM; 350,000 compounds, 0.36% hits; CFBE cells, YFP halide quenching; stimulated with forskolin plus potentiator P3; % fluorescence drop versus neutral controls;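 active = mean added fluorescence quench of at least 8% versus neutral control, with both replicates also reaching 8%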;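 note: cells transiently co-express mutant CFTR-F508del with the halide-sensitive YFP; corrector assay measuring rescue of mutant channel to the surface after 24 h compound exposure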
# PAX8 inh HTS – inhibitors of PAX8-driven TPO luciferase reporter, primary screen, RMG-I cells, single concentration. SteadyGlo, 24 h. inhibition, % at 12.6 µM. 360,000 compounds, 1.2% hits;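 active = mean replicate inhibition at least 60% with every replicate also reaching 60%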;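 note: luciferase light reporting Pax8 driven TPO promoter activity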
# PGC1a acetyl inh – inhibitors of PGC1a acetylation signal, primary screen, cell-based, U2OS, AlphaScreen, inhibitor mode. 350,000 compounds, 0.17% hits. inhibition, % at 15.6 µM. AlphaScreen anti-acetyl-lysine; with virally co-expressed GCN5 acetyltransferase;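 active = every replicate shows inhibition of at least 40%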
# Env fusion inh – inhibitors of HIV-1 Env-driven cell-cell fusion, primary screen, HeLa-JRFL effector, CEM21 target cells, luciferase; inhibition, % at 12.3 µM; 360,000 compounds, 1.1% hits;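 active = mean replicate inhibition score of at least 50 and every replicate individually at or above 50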
# FN deposit inh – inhibitors of fibronectin matrix deposition, primary screen, AH1F cells, Alexa488-fibronectin fluorescence, plate reader. AH1F fibroblasts, overnight. inhibition, % at 12.6 µM. 350,000 compounds, 0.086% hits;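 active = mean inhibition across replicates of 30% or more, regardless of how many single replicates reach that level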
#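 Schedule: 1 h cell adhesion before compound, then overnight fibronectin incubation; test system: AH1F fibroblast monolayer depositing Alexa488-labelled fibronectin into matrix; quantity: 10000 AH1F cells per well; probe or stimulus: fluorescent fibronectin at 24 nM final; signal: fluorescence, ex 485 nm, em 525 nm; evaluation: percent inhibition as loss of matrix-bound fibronectin fluorescence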
# A number is an active result; n = inactive; x = not tested or not shown; [ ] = dose if it differs, or a comment. Only some compounds are listed: those with a hit (about 2.3% of all), similar ones and a draw of the others.
SMILES,EWS-Fli block,F508del corr,PAX8 inh HTS,PGC1a acetyl inh,Env fusion inh,FN deposit inh
COc1cc(/C=C(\C#N)c2nc3ccccc3[nH]2)cc(OC)c1O,n,10,n,x,n,n
CC(=O)N(C)C[C@H]1Oc2ccccc2C(=O)N(C)C[C@H]1C,x,x,x,x,x,n
CC(C)[C@H](C)NC(=O)N(C)C[C@H]1OCc2ccccc2-c2ccccc2C(=O)N([C@@H](C)CO)C[C@@H]1C,n,n,n,n,55.8[16.7 µM],n
N#CC1=C(N)Oc2c(ccc3cccnc23)C1c1ccccc1 (stereo not drawn),59,17,n,n,n,36
Cc1ccc2[nH]c(-c3cccc(F)c3)cc(=O)c2c1,56.7,n,n,x,x,n
COCC(=O)Nc1ccc2c(c1)OC[C@H](C)N(C(=O)NC(C)C)C[C@H](C)[C@@H](OC)CN(C)C2=O,x,n,n,n,x,n
CCOC(=O)c1[nH]c2c(c1C)C(=O)CC(c1ccco1)C2 (stereo not drawn),n,n,82.8,n,n,n
COc1ccc(/C=N/Nc2nncn2N)cc1Br,n,n,n,69,n,n
O=C(Nc1ccc(Br)c(C(F)(F)F)c1)c1ccc(C(F)(F)F)cc1,n,n,n,n,n,39.6
COc1cccc(NC(=O)N(C)C[C@@H]2OCc3ccccc3-c3c(n(C)c4ccccc34)C(=O)N([C@@H](C)CO)C[C@H]2C)c1,n,n,n,n,n,n
O=C(Oc1c(-c2ccccc2Cl)oc2ccccc2c1=O)c1ccc(Cl)cc1,n,n,68.0,n,x,n
Cc1c(C(=O)OCc2ccccc2)[nH]c2c1C(=O)CC(c1ccco1)C2 (stereo not drawn),x,x,x,n,x,x
CC1CC(C)C[N+](=C2C=C(N3CCCC3)CC(C)(C)C2)C1 (stereo not drawn),n,n,74.8,x,n,n
CO[C@@H]1CN(C)C(=O)c2ccc(NC(=O)c3ccccc3F)cc2OC[C@H](C)NC[C@@H]1C,n,n,n,n,n,n
CCCCCC(=O)N/N=C(\C)c1ccc(N2CCCCC2)cc1,n,n,126.1,x,x,n
C[C@]12CCC3C(CC[C@H]4CC(O)CC[C@]34C)C1CC/C2=N/O (stereo partly drawn),n,n,n,n,n,n
CC(=O)Nc1ccc(S(=O)(=O)Nc2ccc(Cl)cn2)cc1,n,n,n,n,n,n
O=C(CN1C(=O)c2ccccc2S1(=O)=O)c1ccc(Cl)cc1Cl,x,n,111.5,x,62.0,n
NC(=S)NN=Cc1nccc2c(C(F)(F)C(F)(F)C(F)(F)F)cccc12,n,n,75,n,n,n
C[C@@H]1CN([C@H](C)CO)C(=O)c2ccccc2-c2ccccc2CO[C@@H]1CN(C)C(=O)Nc1cccc(C(F)(F)F)c1,n,n,n,n,n,n
NC(=O)c1cc([N+](=O)[O-])ccc1NCc1ccc(F)cc1,n,n,n,x,n,n
COc1cc(NC(=O)COC(=O)c2n[nH]c3ccccc23)c(C)cc1[N+](=O)[O-],n,19.6,n,n,n,n
COc1ccc2c3c([nH]c2c1)[C@H](CO)N(C(=O)Nc1cccc(F)c1)CC31CCN(S(=O)(=O)c2cccc(C)c2)CC1,n,n,106.0,n,x,n
